Results reported in ChEMBL document CHEMBL1158850, “Structure-activity relationship and classification of flavonoids as inhibitors of xanthine oxidase and superoxide scavengers” (J Nat Prod, 1998).
Calls of active or inactive are those of the source. No cut-off for these calls is given here.

Legend:
[1] = molecular target: Xanthine dehydrogenase/oxidase (Homo sapiens, UniProt P47989); assay: Inhibition of xanthine oxidase assessed as decrease in uric acid production by spectrophotometry
Procedure, shortened: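 Flavonoid at various concentrations with 50 µM xanthine, 0.2 mM hydroxylamine and 0.1 mM EDTA. Stopped with HCl, then uric acid read as absorbance at 290 nm against an enzyme-free blank. IC50 by linear regression.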

[2] = Antioxidant activity assessed as superoxide-scavenging activity by nitrite method; format: functional
[3] = Prooxidant effect assessed as superoxide production by nitrite method; format: functional
Procedure, shortened: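 Xanthine oxidase (6.25 mU/mL, in 200 mM phosphate buffer pH 7.50) generated superoxide from 50 µM xanthine with 0.2 mM hydroxylamine and 0.1 mM EDTA, plus flavonoid at various concentrations. Incubated 30 min at 37 °C. Superoxide read by the nitrite method: stood 30 min at room temperature, then absorbance at 550 nm. Levels compared with control experiments; IC50 from linear regression.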

Chain of Xanthine dehydrogenase/oxidase (P47989 whole entry): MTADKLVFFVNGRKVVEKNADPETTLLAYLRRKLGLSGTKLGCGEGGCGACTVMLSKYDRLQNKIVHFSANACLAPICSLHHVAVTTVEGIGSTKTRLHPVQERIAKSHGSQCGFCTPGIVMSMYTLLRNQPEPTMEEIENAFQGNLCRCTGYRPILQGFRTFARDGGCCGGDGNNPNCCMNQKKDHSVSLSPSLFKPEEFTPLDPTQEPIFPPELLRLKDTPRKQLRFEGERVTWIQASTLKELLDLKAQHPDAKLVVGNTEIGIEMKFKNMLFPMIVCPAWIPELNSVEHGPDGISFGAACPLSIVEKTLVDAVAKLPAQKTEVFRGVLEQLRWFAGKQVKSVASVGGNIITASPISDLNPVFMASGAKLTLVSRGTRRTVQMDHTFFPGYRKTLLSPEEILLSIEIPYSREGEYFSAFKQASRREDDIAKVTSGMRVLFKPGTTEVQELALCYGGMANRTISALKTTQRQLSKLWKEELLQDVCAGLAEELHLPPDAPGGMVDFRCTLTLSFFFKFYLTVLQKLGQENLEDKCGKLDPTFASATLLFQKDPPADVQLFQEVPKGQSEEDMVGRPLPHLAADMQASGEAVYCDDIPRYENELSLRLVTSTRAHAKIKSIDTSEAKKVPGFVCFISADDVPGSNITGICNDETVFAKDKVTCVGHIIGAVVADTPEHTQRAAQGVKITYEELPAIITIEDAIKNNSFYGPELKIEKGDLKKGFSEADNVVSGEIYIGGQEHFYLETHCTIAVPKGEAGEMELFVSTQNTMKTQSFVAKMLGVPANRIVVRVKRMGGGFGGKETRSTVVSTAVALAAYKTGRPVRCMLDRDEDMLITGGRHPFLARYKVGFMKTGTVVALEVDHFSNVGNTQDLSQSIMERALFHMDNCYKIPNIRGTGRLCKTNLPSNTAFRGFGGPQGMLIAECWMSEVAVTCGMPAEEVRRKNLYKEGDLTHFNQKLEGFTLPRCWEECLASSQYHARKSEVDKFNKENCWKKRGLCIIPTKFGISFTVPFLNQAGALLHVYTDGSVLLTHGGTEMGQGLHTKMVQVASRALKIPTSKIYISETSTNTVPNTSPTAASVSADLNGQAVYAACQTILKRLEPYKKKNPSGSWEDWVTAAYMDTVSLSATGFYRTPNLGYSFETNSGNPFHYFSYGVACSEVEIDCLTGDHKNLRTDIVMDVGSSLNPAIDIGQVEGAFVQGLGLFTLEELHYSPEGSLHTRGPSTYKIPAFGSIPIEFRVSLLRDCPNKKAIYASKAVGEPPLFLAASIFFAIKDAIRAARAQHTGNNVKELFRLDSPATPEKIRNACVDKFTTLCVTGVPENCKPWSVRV

Row | IC50 [1] [nM] | IC50 [2] [nM] | Structure (SMILES) | Activity [3]
1 | > 100000 | > 100000 | COc1cc2oc(-c3ccc(O[C@@H]4O[C@H](CO)[C@@H](O)[C@H](O)[C@H]4O)cc3)cc(=O)c2c(O)c1OC [CIRSIMARIN] | –
2 | > 100000 | > 100000 | O=C(/C=C/c1ccc(O)cc1)OC[C@H]1O[C@@H](Oc2c(-c3ccc(O)cc3)oc3cc(O)cc(O)c3c2=O)[C@H](O)[C@@H](O)[C@@H]1O [TILIROSIDE] | –
3 | 38000 | > 100000 | O=c1cc(-c2ccccc2)oc2cc(O)ccc12 [7-HYDROXYFLAVONE] | Active
4 | – | 1730 | O=C1c2c(O)cc(O)cc2OC(c2ccc(O)c(O)c2)C1O (racemic) [TAXIFOLIN] | –
5 | 7700 | 2600 | COc1cc(O)c2c(=O)c(O)c(-c3ccc(OC)c(O)c3)oc2c1 [OMBUINE] | –
6 | > 100000 | > 100000 | COc1cc(-c2cc(=O)c3c(O)cc(O[C@@H]4O[C@H](CO)[C@@H](O)[C@H](O)[C@H]4O[C@@H]4O[C@@H](C)[C@H](O)[C@@H](O)[C@H]4O)cc3o2)ccc1O [CHRYSOERIOL-7-O-NEOHESPERIDOSIDE] | –
7 | 2790 | 2720 | O=c1cc(-c2ccccc2)oc2cc(O)c(O)c(O)c12 [BAICALEIN] | –
8 | 52200 | – | C[C@@H]1O[C@@H](OC[C@H]2O[C@@H](Oc3c(-c4ccc(O)c(O)c4)oc4cc(O)cc(O)c4c3=O)[C@H](O)[C@@H](O)[C@@H]2O)[C@H](O)[C@H](O)[C@H]1O [RUTIN] | –
9 | 14800 | 3400 | C[C@@H]1O[C@@H](OC[C@H]2O[C@@H](Oc3c(-c4ccc(O)cc4)oc4cc(O)cc(O)c4c3=O)[C@H](O)[C@@H](O)[C@@H]2O)[C@H](O)[C@H](O)[C@H]1O [NICOTIFLOROSIDE] | –
10 | 4330 | 1840 | O=c1c(O)c(-c2ccc(O)c(O)c2)oc2cc(O)ccc12 [FISETIN] | –
11 | 10100 | 9100 | O=c1c(O)c(-c2ccc(O)cc2O)oc2cc(O)cc(O)c12 [MORIN] | –
12 | > 30000 | > 18000 | O=C1CC(c2ccc(O)cc2)Oc2ccccc21 (configuration not stated) [4'-HYDROXY-FLAVANONE] | –
13 | > 100000 | > 100000 | O=c1c(O)c(-c2ccccc2)oc2ccccc12 [FLAVONOL] | –
14 | 1800 | 6740 | O=c1c(O)c(-c2ccccc2)oc2cc(O)cc(O)c12 [GALANGIN] | –
15 | 11900 | 2370 | C[C@@H]1O[C@@H](O[C@H]2[C@H](Oc3cc(O)c4c(=O)cc(-c5ccc(O)c(O)c5)oc4c3)O[C@H](CO)[C@@H](O)[C@@H]2O)[C@H](O)[C@H](O)[C@H]1O [LONICERIN] | –
16 | 1060 | 840 | O=c1c(O)c(-c2ccc(O)cc2)oc2cc(O)cc(O)c12 [KAEMPFEROL] | –
17 | 840 | 1870 | O=c1cc(-c2ccccc2)oc2cc(O)cc(O)c12 [CHRYSIN] | –

More lines, now with the values behind:

Row | Structure (SMILES) | IC50 [1] [nM] | IC50 [2] [nM] | Activity [3]
18 | COc1ccc(-c2cc(=O)c3c(OC)c(OC)c(OC)c(OC)c3o2)cc1 [TANGERETIN] | > 100000 | > 100000 | –
19 | O=c1cc(-c2ccc(O)cc2)oc2cc(O)cc(O)c12 [APIGENIN] | 700 | 1330 | –
20 | COc1cc(-c2oc3cc(O)cc(O)c3c(=O)c2O)ccc1O [ISORHAMNETIN] | 2510 | 2750 | –
21 | COc1ccc(-c2cc(=O)c3c(OC)c(OC)c(OC)c(OC)c3o2)cc1OC [NOBILETIN] | > 100000 | > 100000 | –
22 | O=c1c(O)c(-c2cc(O)c(O)c(O)c2)oc2cc(O)cc(O)c12 [MYRICETIN] | 2380 | 330 | –
23 | Oc1cc(O)c2c(c1)O[C@H](c1ccc(O)c(O)c1)[C@@H](O)C2 [CIANIDANOL] | > 100000 | 1610 | –
24 | O=c1c(O)c(-c2ccc(O)c(O)c2)oc2cc(O)cc(O)c12 [QUERCETIN] | – | 1630 | –
25 | Oc1cc(O)c2c(c1)O[C@H](c1ccc(O)c(O)c1)[C@H](O)C2 [(-)-EPICATECHIN] | > 100000 | 1590 | –
26 | Oc1ncnc2[nH]ncc12 [ALLOPURINOL] | – | 230 | –
27 | O=c1cc(-c2ccc(O)c(O)c2)oc2cc(O)cc(O)c12 [LUTEOLIN] | 550 | 1130 | –
28 | Oc1cc(O)c2c(c1)O[C@H](c1cc(O)c(O)c(O)c1)[C@H](O)C2 [EPIGALLOCATECHIN] | > 100000 | 480 | –
29 | O=C1C[C@@H](c2ccc(O)cc2)Oc2cc(O)cc(O)c21 [NARINGENIN] | > 50000 | > 50000 | –
30 | C[C@@H]1O[C@@H](Oc2c(-c3ccc(O)c(O)c3)oc3cc(O)cc(O)c3c2=O)[C@H](O)[C@H](O)[C@H]1O [QUERCITRIN] | > 100000 | 8100 | –
